Results from different studies.
Compare with care: the assays were run in different laboratories.
Effect on: enzyme activity
Action: inhibitor
CDK2: Cyclin-dependent kinase 2 (CDK2, Homo sapiens, UniProt P24941)
CDK2 with cyclin A: Cyclin-dependent kinase 2, with cyclin A (CDK2, Homo sapiens, UniProt P24941)

SMILES	target	technique	concentration	inhibition
CC/C(=N\NC(=O)NCc1cccc(O)c1)c1ccc(O)c(C)c1O	Cyclin-dependent kinase 2, with cyclin A2 (CDK2, Homo sapiens, UniProt P24941)		0.1 µM	0.5%
CNc1cccc2cc(C(=O)Nc3ccc(C(=O)O)cc3)c(=O)[nH]c12	CDK2		10 µM	-0.24%
O=C(CSc1nc2nccnc2c(=O)n1CCc1ccccc1)Nc1nccs1	Cyclin-dependent kinase 2, with cyclin O (CDK2, Homo sapiens, UniProt P24941)		10 µM	3%
Nc1nc(Nc2ccc(S(N)(=O)=O)cc2)sc1C(=O)c1ccccc1[N+](=O)[O-]	CDK2		0.1 µM	95 to 96%
COc1cc(-c2cc(-c3ccc(N4CCNCC4)cc3)cnc2N)cc(OC)c1OC	CDK2 with cyclin A		0.1 µM	1%
Cn1cnc(Br)c1C1=CN(c2ncnc3[nH]cnc23)CCS1	CDK2	radiometric	2 µM	50.8%
CN1CC(Oc2cnc(C#N)cc2-c2ccn3nc(NC(=O)C4CC4)cc3c2)C1	CDK2 with cyclin A		1 µM	0%
COc1cc2ncnc(Nc3ccc(Oc4ccccc4)c(C)c3C)c2cc1OC	CDK2 with cyclin A		1 µM	1%
CNC(=O)c1ccccc1Nc1cc(Nc2ccc(N3CCOCC3)cc2OC)ncc1C(F)(F)F	CDK2		1 µM	> 50%
CN(C)C1CCN(CC#Cc2nn(C3CCCC3)c3nc(NCc4ccccc4)ncc23)C1 (stereo not shown)	CDK2 with cyclin A	FRET	10 µM	4%
Cn1cncc1C1=CN(c2ncnc3[nH]cnc23)CCS1	CDK2	radiometric	2 µM	49.1%
CCCS(=O)(=O)Nc1ccc(F)c(C(=O)c2c[nH]c3ncc(-c4ccc(Cl)cc4)cc23)c1F	CDK2 with cyclin A		1 µM	< 10%
CN(c1ncccc1CNc1nc(Nc2ccc3c(c2)CC(=O)N3)ncc1C(F)(F)F)S(C)(=O)=O	CDK2		1 µM	94.4%
